Laboratory results: ChEMBL document CHEMBL3603828, “Imine/amide-imidazole conjugates derived from 5-amino-4-cyano-N1-substituted benzyl imidazole: Microwave-assisted synthesis and anticancer activity via selective topoisomerase-II-α inhibition” (Bioorg Med Chem, 2015)
Calls of active or inactive are those of the source. No cut-off for these calls is given here.

How the values were obtained:
A549 [1] = assay: Antiproliferative activity against human A549 cells by MTT assay; assay type: functional, cell-based
How it was run: (§1)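 Cells from NCCS were grown in DMEM with 10% FBS and antibiotics at 37 °C under 5% CO₂. They were seeded at 8000 cells/well after trypan blue counting. Compounds were made up as 100 mM DMSO stocks and diluted in serum-free DMEM. MTT was added and cells were held 4 h at room temperature in the dark. Formazan was dissolved in DMSO and read at 570 nm. Values are averages of three independent experiments, each run in triplicate.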

HepG2 [2] = assay: Antiproliferative activity against human HepG2 cells by MTT assay; assay type: functional, cell-based; how it was run: as §1
PBMC = assay: Cytotoxic activity against human PBMC by MTT assay; assay type: cell-based
How it was run: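 Human peripheral blood mononuclear cells served as the normal control in an MTT read-out. Formazan was formed over 4 h at room temperature in the dark, dissolved in DMSO and read at 570 nm. Results are mean SD of three independent experiments.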

[3] = Antiproliferative activity against human H460 cells by MTT assay; assay type: functional, cell-based; settings: NCI-H460; how it was run: as §1
[4] = target: T1, DNA topoisomerase 2-alpha (Homo sapiens, UniProt P11388); assay: Inhibition of human topoisomerase-2 alpha assessed as reduction in enzyme-mediated kinetoplast DNA decatenation at 100 uM incubated for 30 mins by ethidium bromide staining based agarose gel electrophoresis method
How it was run: (§2)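 Reactions with 2–4 units purified human topoisomerase II and 150 ng kDNA were set up on ice. Buffer was Tris-HCl pH 8 with NaCl, MgCl₂, DTT, BSA and ATP, and drug was 100 µM. Incubation was 30 min at 37 °C, then SDS and proteinase K for 15 min. Products were resolved on 1% agarose with ethidium bromide, visualized under UV and quantified.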

A549 [5] = assay: Induction of ROS generation in human A549 cells at 1 to 25 uM incubated for 24 hrs by DHE staining based assay; assay type: functional, cell-based
How it was run: (§3)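 Cells were seeded in DMEM/10% FBS at 8000 per well and treated for 24 h. They were washed with PBS, stained with DHE for 30 min at 37 °C and washed with ice-cold PBS. Fluorescence OD was then read on a microplate reader.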

NCI-H460 [6] = assay: Induction of ROS generation in human H460 cells at 1 to 25 uM incubated for 24 hrs by DHE staining based assay; assay type: functional, cell-based; how it was run: as §3
HepG2 [7] = assay: Induction of ROS generation in human HepG2 cells at 1 to 25 uM incubated for 24 hrs by DHE staining based assay; assay type: functional, cell-based; how it was run: as §3
HepG2 [8] = assay: Induction of mitochondrial membrane depolarization in human HepG2 cells at 1 to 25 uM incubated for 24 hrs by JC1 staining based assay; assay type: functional, cell-based
How it was run: (§4)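 Cells were seeded at 8000 per well and treated for 24 h. JC-1 dye was added directly to the medium for 30 min at 37 °C, then excess dye was washed off with PBS. Membrane potential was read as the OD590/OD527 ratio.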

[9] = target: T2, DNA topoisomerase 1 (Homo sapiens) (UniProt P11387); assay: Inhibition of human topoisomerase-1 assessed as reduction in enzyme-mediated DNA relaxation at 100 uM incubated for 30 mins by ethidium bromide staining based agarose gel electrophoresis method
T2 sequence (whole entry): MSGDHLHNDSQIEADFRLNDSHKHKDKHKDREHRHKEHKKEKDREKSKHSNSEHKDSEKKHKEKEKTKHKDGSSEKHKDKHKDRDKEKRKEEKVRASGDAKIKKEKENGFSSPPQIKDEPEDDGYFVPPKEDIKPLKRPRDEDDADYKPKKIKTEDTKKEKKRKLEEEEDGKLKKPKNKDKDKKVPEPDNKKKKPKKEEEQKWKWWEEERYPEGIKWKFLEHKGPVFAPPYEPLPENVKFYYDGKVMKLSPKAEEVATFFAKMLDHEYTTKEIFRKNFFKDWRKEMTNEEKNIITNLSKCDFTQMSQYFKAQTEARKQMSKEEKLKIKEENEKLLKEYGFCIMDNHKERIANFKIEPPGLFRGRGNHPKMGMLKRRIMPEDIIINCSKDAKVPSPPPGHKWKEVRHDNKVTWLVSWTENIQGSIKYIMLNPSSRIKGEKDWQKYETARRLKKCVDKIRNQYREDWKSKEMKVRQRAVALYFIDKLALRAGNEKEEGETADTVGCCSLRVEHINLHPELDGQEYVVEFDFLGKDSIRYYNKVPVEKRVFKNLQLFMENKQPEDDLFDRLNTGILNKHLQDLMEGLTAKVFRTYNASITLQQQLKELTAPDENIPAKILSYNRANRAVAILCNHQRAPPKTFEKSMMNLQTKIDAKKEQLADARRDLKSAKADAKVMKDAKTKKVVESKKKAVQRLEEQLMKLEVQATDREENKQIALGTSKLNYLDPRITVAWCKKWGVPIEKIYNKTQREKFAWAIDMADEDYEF
How it was run: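 Purified human Topo I was used with 250 ng supercoiled DNA. Buffer was Tris-HCl pH 7.9 with EDTA, NaCl, BSA, spermidine and glycerol. Compound was 100 µM in DMSO, with 30 min incubation at 37 °C. Reactions were stopped with SDS and proteinase K at 70 °C for 15 min. Products were run on 1% agarose in TAE.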

[10] = target: T1, DNA topoisomerase 2-alpha; assay: Inhibition of human topoisomerase-2 alpha assessed as reduction in enzyme-mediated kinetoplast DNA decatenation incubated for 30 mins by ethidium bromide staining based agarose gel electrophoresis method; how it was run: as §2
NCI-H460 [11] = assay: Induction of mitochondrial membrane depolarization in human H460 cells at 1 to 25 uM incubated for 24 hrs by JC1 staining based assay; assay type: functional, cell-based; how it was run: as §4
A549 [12] = assay: Induction of mitochondrial membrane depolarization in human A549 cells at 1 to 25 uM incubated for 24 hrs by JC1 staining based assay; assay type: functional, cell-based; how it was run: as §4

T1 sequence (P11388 whole entry): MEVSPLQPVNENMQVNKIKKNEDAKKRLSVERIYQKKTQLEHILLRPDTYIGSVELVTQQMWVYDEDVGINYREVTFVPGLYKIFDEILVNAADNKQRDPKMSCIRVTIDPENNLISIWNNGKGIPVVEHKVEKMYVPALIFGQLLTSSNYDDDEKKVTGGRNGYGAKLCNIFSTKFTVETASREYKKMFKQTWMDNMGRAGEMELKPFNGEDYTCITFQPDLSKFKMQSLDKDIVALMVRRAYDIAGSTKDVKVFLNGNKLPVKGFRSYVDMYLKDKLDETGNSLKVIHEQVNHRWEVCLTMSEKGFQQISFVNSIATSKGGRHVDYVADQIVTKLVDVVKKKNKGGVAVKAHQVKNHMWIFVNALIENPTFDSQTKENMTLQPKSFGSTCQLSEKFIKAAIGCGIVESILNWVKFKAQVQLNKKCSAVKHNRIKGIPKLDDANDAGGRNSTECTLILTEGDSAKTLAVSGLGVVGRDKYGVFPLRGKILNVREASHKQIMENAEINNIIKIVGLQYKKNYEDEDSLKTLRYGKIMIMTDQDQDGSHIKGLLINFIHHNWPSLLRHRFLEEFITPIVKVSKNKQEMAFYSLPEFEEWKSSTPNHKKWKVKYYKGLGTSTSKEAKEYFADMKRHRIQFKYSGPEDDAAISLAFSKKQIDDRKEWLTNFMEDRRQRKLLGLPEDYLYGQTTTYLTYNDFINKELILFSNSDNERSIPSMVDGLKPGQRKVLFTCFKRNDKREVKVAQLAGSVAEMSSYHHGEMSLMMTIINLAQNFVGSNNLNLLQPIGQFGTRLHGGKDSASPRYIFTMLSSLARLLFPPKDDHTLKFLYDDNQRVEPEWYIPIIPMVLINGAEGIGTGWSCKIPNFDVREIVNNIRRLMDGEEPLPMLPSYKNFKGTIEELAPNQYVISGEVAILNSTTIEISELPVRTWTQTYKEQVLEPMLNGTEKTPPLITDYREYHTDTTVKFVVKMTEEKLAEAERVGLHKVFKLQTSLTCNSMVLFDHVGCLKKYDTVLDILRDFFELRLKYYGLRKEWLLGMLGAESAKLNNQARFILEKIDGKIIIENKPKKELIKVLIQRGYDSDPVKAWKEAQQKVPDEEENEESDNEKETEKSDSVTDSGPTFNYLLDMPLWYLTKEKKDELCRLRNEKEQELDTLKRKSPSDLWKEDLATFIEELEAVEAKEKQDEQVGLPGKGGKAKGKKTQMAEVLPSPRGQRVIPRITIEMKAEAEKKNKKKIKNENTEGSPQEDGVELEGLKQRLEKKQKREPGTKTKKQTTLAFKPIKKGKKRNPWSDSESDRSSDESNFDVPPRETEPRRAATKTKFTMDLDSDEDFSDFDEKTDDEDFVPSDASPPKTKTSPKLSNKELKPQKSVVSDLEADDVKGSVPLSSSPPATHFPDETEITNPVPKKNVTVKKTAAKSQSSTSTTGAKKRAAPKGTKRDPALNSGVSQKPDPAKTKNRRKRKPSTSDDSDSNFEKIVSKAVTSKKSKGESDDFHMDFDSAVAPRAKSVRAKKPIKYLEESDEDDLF

Row | Compound | IC50 (A549 [1]) [µM] | IC50 (HepG2 [2]) [µM] | Activity (PBMC) | IC50 [3] [µM] | inhibition [4] | Activity (A549 [5]) | Activity (NCI-H460 [6]) | Activity (HepG2 [7]) | Activity (HepG2 [8]) | inhibition [9] | IC50 [10] [µM] | Activity (NCI-H460 [11]) | Activity (A549 [12])
1 | COc1cc(/C=N/c2c(C#N)ncn2Cc2ccccc2Cl)ccc1O | 39 | > 40 | Non-toxic | – | – | – | – | – | – | – | – | – | –
2 | N#Cc1ncn(Cc2ccccc2Cl)c1/N=C/c1c[nH]c2ccccc12 | 10.9 | 15 | Non-toxic | 14.6 | Active | – | – | – | – | – | – | – | –
3 | N#Cc1ncn(Cc2ccccc2Cl)c1/N=C/c1ccccc1[N+](=O)[O-] | 37 | 40 | Non-toxic | – | – | – | – | – | – | – | – | – | –
4 | COc1cc([C@@H]2c3cc4c(cc3[C@@H](O[C@@H]3O[C@@H]5CO[C@@H](C)O[C@H]5[C@H](O)[C@H]3O)[C@H]3COC(=O)[C@H]23)OCO4)cc(OC)c1O [ETOPOSIDE] | 18.2 | 20.9 | Non-toxic | > 30 | Active | – | – | – | – | – | – | – | –
5 | N#Cc1ncn(Cc2ccccc2Cl)c1/N=C/c1ccc(O)cc1 | 35.1 | 38.2 | Non-toxic | > 40 | – | – | – | – | – | – | – | – | –
6 | COc1ccc(OC)c(/C=N/c2c(C#N)ncn2Cc2ccccc2Cl)c1 | 18 | 20 | Non-toxic | 28.3 | – | – | – | – | – | – | – | – | –
7 | COc1ccc(/C=N/c2c(C#N)ncn2Cc2ccccc2Cl)cc1OC | > 50 | > 50 | Non-toxic | – | – | – | – | – | – | – | – | – | –
8 | N#Cc1ncn(Cc2ccccc2Cl)c1/N=C/c1ccc(Cl)cc1 | 30.8 | 31 | Non-toxic | 28.1 | – | – | – | – | – | – | – | – | –
9 | N#Cc1ncn(Cc2ccccc2Cl)c1/N=C/c1cc(Cl)cc(Cl)c1O | 7.5 | 12 | Non-toxic | 11.2 | Active | Dose-dependent effect | Dose-dependent effect | Dose-dependent effect | Active | inactive | 34.9 | Active | Active
